Assay results as given in ChEMBL document CHEMBL1156952, “Synthesis and biological evaluations of novel bendazac lysine analogues as potent anticataract agents” (Bioorg Med Chem Lett, 2010).
≈ marks a conversion by molar mass, not a printed value.

Experiments:
[1] = Aqueous solubility of the compound; format: physicochemical; details: water (aqueous)
[2] = Anticataract activity against FeCl3/H2O2-induced cataract in rat lens assessed as absence of opacificaion at 0.5 mM treated 1 hr before FeCl3/H2O2 challenge measured after 24 hrs; format: functional, Lens of camera-type eye
Outline: (§1)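 Isolated rat lenses were cultured in DMEM and challenged with FeCl3 (0.02%) plus H2O2 (0.5%). Compounds were added at 0.5 mM to the medium of transparent lenses, with a challenged, untreated control. Lenses were scored as the percentage at each opacification grade (−, +, ++, +++).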

[3] = Anticataract activity against FeCl3/H2O2-induced cataract in rat lens assessed as slight degree of opacificaion at 0.5 mM treated 1 hr before FeCl3/H2O2 challenge measured after 24 hrs; format: functional, Lens of camera-type eye; outline: as §1
[4] = Anticataract activity against FeCl3/H2O2-induced cataract in rat lens assessed as middle degree of opacificaion at 0.5 mM treated 1 hr before FeCl3/H2O2 challenge measured after 24 hrs; format: functional, Lens of camera-type eye; outline: as §1
[5] = Anticataract activity against FeCl3/H2O2-induced cataract in rat lens assessed as extensive mature nuclear opacity at 0.5 mM treated 1 hr before FeCl3/H2O2 challenge measured after 24 hrs; format: functional, Lens of camera-type eye; outline: as §1
[6] = Anticataract activity against FeCl3/H2O2-induced cataract in rabbit lens assessed as absence of opacificaion at 0.5 mM treated 1 hr before FeCl3/H2O2 challenge measured after 24 hrs; format: functional, Oryctolagus cuniculus, Lens of camera-type eye
[7] = Anticataract activity against FeCl3/H2O2-induced cataract in rabbit lens assessed as slight degree of opacificaion at 0.5 mM treated 1 hr before FeCl3/H2O2 challenge measured after 24 hrs; format: functional, Oryctolagus cuniculus, Lens of camera-type eye
[8] = Anticataract activity against FeCl3/H2O2-induced cataract in rabbit lens assessed as middle degree of opacificaion at 0.5 mM treated 1 hr before FeCl3/H2O2 challenge measured after 24 hrs; format: functional, Oryctolagus cuniculus, Lens of camera-type eye
[9] = Anticataract activity against FeCl3/H2O2-induced cataract in rabbit lens assessed as extensive mature nuclear opacity at 0.5 mM treated 1 hr before FeCl3/H2O2 challenge measured after 24 hrs; format: functional, Oryctolagus cuniculus, Lens of camera-type eye
Oryctolagus cuniculus [10] = organism: Oryctolagus cuniculus; experiment: Anticataract activity against FeCl3/H2O2-induced cataract in rabbit lens treated 1 hr before FeCl3/H2O2 challenge measured after 24 hrs; format: functional, tissue-based; details: Lens of camera-type eye
Oryctolagus cuniculus [11] = organism: Oryctolagus cuniculus; experiment: Induction of water-solvent protein level in rabbit lens homogenates at 5 mM (Rvb= 7.40 +/-0.73 mg/mL); format: functional, tissue-based; details: Lens of camera-type eye
Outline: (§2)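 Rabbit lenses were cultured in DMEM under FeCl3 (0.02%) plus H2O2 (2%) challenge, with compound at 5, 10 or 15 mM in the medium. Each group's lenses were then homogenized. Water-soluble protein, total antioxidant capacity and malondialdehyde were each measured in the homogenate with a reagent kit.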

Oryctolagus cuniculus [12] = organism: Oryctolagus cuniculus; experiment: Induction of total-antioxidant capacity level in rabbit lens homogenates at 5 mM (Rvb= 0.04 u/mg); format: functional, tissue-based; details: Lens of camera-type eye; outline: as §2
Oryctolagus cuniculus [13] = organism: Oryctolagus cuniculus; experiment: Induction of total-antioxidant capacity level in rabbit lens homogenates at 10 mM (Rvb= 0.04 u/mg); format: functional, tissue-based; details: Lens of camera-type eye; outline: as §2
Oryctolagus cuniculus [14] = organism: Oryctolagus cuniculus; experiment: Induction of total-antioxidant capacity level in rabbit lens homogenates at 15 mM (Rvb= 0.04 u/mg); format: functional, tissue-based; details: Lens of camera-type eye; outline: as §2
Oryctolagus cuniculus [15] = organism: Oryctolagus cuniculus; experiment: Reduction of malondialdehyde level in rabbit lens homogenates at 5 mM (Rvb= 0.46 +/-0.27 nmol/mg); format: functional, tissue-based; details: Lens of camera-type eye; outline: as §2
Oryctolagus cuniculus [16] = organism: Oryctolagus cuniculus; experiment: Reduction of malondialdehyde level in rabbit lens homogenates at 10 mM (Rvb= 0.46 +/-0.27 nmol/mg); format: functional, tissue-based; details: Lens of camera-type eye; outline: as §2
Oryctolagus cuniculus [17] = organism: Oryctolagus cuniculus; experiment: Reduction of malondialdehyde level in rabbit lens homogenates at 15 mM (Rvb= 0.46 +/-0.27 nmol/mg); format: functional, tissue-based; details: Lens of camera-type eye; outline: as §2
[18] = Anticataract activity against FeCl3/H2O2-induced cataract in rabbit lens assessed as absence of opacificaion at 10 mM treated 1 hr before FeCl3/H2O2 challenge measured after 24 hrs; format: functional, Oryctolagus cuniculus, Lens of camera-type eye
[19] = Anticataract activity against FeCl3/H2O2-induced cataract in rabbit lens assessed as slight degree of opacificaion at 10 mM treated 1 hr before FeCl3/H2O2 challenge measured after 24 hrs; format: functional, Oryctolagus cuniculus, Lens of camera-type eye
[20] = Anticataract activity against FeCl3/H2O2-induced cataract in rabbit lens assessed as middle degree of opacificaion at 10 mM treated 1 hr before FeCl3/H2O2 challenge measured after 24 hrs; format: functional, Oryctolagus cuniculus, Lens of camera-type eye
[21] = Anticataract activity against FeCl3/H2O2-induced cataract in rabbit lens assessed as extensive mature nuclear opacity at 10 mM treated 1 hr before FeCl3/H2O2 challenge measured after 24 hrs; format: functional, Oryctolagus cuniculus, Lens of camera-type eye

Compound `N[C@@H](Cc1c[nH]cn1)C(=O)O.O=C(O)C(Oc1nn(Cc2ccc(Cl)cc2)c2ccccc12)C(=O)O` has a solubility [1] of 51 mg/mL.
Work on `O=C([O-])C(Oc1nn(Cc2cccc(Cl)c2)c2ccccc12)C(=O)[O-].[K+].[K+]` yielded a solubility [1] of less than 1 mg/mL.
For `NCCCC[C@H](N)C(=O)O.O=C(O)C(Oc1nn(Cc2cccc(F)c2)c2ccccc12)C(=O)O`, the solubility [1] was 134 mg/mL, the Activity [2] was 0% and the Activity [3] was 55%. The Activity [4] was 45% and the Activity [5] was 0%.
Compound `NCCCC[C@H](N)C(=O)O.O=C(O)C(Oc1nn(Cc2ccc(Cl)cc2)c2ccccc12)C(=O)O` has a solubility [1] of 312 mg/mL.
`N[C@@H](Cc1c[nH]cn1)C(=O)O.O=C(O)C(Oc1nn(Cc2cccc(Cl)c2)c2ccccc12)C(=O)O` gave a solubility [1] of 115 mg/mL.
With `O=C(O)C(Oc1nn(Cc2ccc(Cl)cc2)c2ccccc12)C(=O)O` the solubility [1] was less than 1 mg/mL.
In the case of `NCCCC[C@H](N)C(=O)O.O=C(O)C(Oc1nn(Cc2ccccc2)c2ccccc12)C(=O)O`, the solubility [1] is reported as 123 mg/mL, the Activity [6] is reported as 0% and the Activity [7] is reported as 30%. It also gave an Activity [8] of 35%, an Activity [9] of 35% and an Activity [2] of 0%. It also gave an Activity [3] of 15%, an Activity [4] of 70% and an Activity [5] of 15%.
Compound `Cc1ccc(Cn2nc(OC(C(=O)O)C(=O)O)c3ccccc32)cc1` has a solubility [1] of less than 1 mg/mL.
For `Cc1ccc(Cn2nc(OC(C(=O)O)C(=O)O)c3ccccc32)cc1.NCCCC[C@H](N)C(=O)O`, the solubility [1] was 57.4 mg/mL.
Work on `O=C(O)C(Oc1nn(Cc2cccc(F)c2)c2ccccc12)C(=O)O` yielded a solubility [1] of 2 mg/mL (≈ 5.81 mM).
For `N[C@@H](Cc1c[nH]cn1)C(=O)O.O=C(O)C(Oc1nn(Cc2ccccc2)c2ccccc12)C(=O)O`, the Activity (Oryctolagus cuniculus [10]) was “Dose-dependent effect”, the WSP level (Oryctolagus cuniculus [11]) was 13 mg/mL and the T-AOC level (Oryctolagus cuniculus [12]) was 0.21 U/mg. For the same compound, the T-AOC level (Oryctolagus cuniculus [13]) was 0.64 U/mg, the T-AOC level (Oryctolagus cuniculus [14]) was 0.34 U/mg and the MDA level (Oryctolagus cuniculus [15]) was 0.04 nmol/mg. It also gave an MDA level (Oryctolagus cuniculus [16]) of 0.03 nmol/mg and an MDA level (Oryctolagus cuniculus [17]) of 0.08 nmol/mg.
For `NCCCC[C@H](N)C(=O)O.O=C(O)COc1nn(Cc2ccccc2)c2ccccc12` [BENDAZAC LYSINE], the solubility [1] was 93.8 mg/mL, the Activity [6] was 0% and the Activity [7] was 75%. For the same compound, the Activity [8] was 25%, the Activity [9] was 0% and the Activity [2] was 0%. The Activity [3] was 55%, the Activity [4] was 40% and the Activity [5] was 5%. It also gave an Activity [18] of 20%, an Activity [19] of 65% and an Activity [20] of 15%. The Activity [21] was 0%.
In the case of `Cc1ccc(Cn2nc(OC(C(=O)[O-])C(=O)[O-])c3ccccc32)cc1.[K+].[K+]`, the solubility [1] is reported as less than 1 mg/mL.
`O=C([O-])C(Oc1nn(Cc2ccccc2)c2ccccc12)C(=O)[O-].[K+].[K+]` gave a solubility [1] of 2.2 mg/mL, an Activity [6] of 0% and an Activity [7] of 30%. For the same compound, the Activity [8] was 40%, the Activity [9] was 30% and the Activity [2] was 0%. For the same compound, the Activity [3] was 0%, the Activity [4] was 50% and the Activity [5] was 50%.
For `O=C([O-])C(Oc1nn(Cc2ccc(Cl)cc2)c2ccccc12)C(=O)[O-].[Na+].[Na+]`, the solubility [1] was less than 1 mg/mL.
